pIC50: −log10 of the molar value. The source made the active and inactive calls. The rule behind the calls is not given here.

Tested on in one experiment: not listed separately
Kind of experiment: Antioxidant activity assessed as radical scavenging activity in FMLP-stimulated human PMNC by chemiluminescence assay. The experiment is classed as functional. The essentials: (§1)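 Human PMNs in HBSS (5 × 10⁶ cells/ml) preincubated 30 min at 37 °C with luminol (0.2 mM, as added) and test solution (ethanol stock diluted in HBSS). Stimulated with FMLP (0.5 μM, as added). Luminol-enhanced chemiluminescence recorded in cpm for 15 min at 37 °C. Area under the curve expressed as % of compound-free control; five measurements per concentration, averaged. Quercetin served as positive control.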
With `C[C@@H]1O[C@@H](O[C@H]2[C@H](Oc3c(-c4ccc(O)c(O)c4)oc4cc(O[C@@H]5O[C@H](CO)[C@@H](O)[C@H](O)[C@H]5O)cc(O)c4c3=O)OC[C@H](O)[C@@H]2O)[C@H](O)[C@H](O)[C@H]1O` [CALABRICOSIDE A], the pIC50 is 6.60.
In the case of `O=c1c(O)c(-c2ccc(O)c(O)c2)oc2cc(O)cc(O)c12` [QUERCETIN], the pIC50 was 6.30.
With `C[C@@H]1O[C@@H](O[C@H]2[C@H](Oc3c(-c4ccc(O)c(O)c4)oc4cc(O[C@@H]5O[C@H](CO)[C@@H](O)[C@H](O)[C@H]5O)cc(O)c4c3=O)OC[C@H](O)[C@@H]2O)[C@H](O)[C@H](O)[C@H]1OC(=O)/C=C/c1ccc(O)c(O)c1` [CALABRICOSIDE B], the pIC50 is 6.52.

The next experiment is filed under the species Homo sapiens. Kind of experiment: Antioxidant activity assessed as radical scavenging activity in FMLP-stimulated human PMNC up to 30 uM by chemiluminescence assay. It counts as functional. The procedure, abridged: as §1
Regarding `CC(=O)OCC1=C[C@@H]2OC(=O)C3=CO[C@@H](O[C@@H]4O[C@H](CO)[C@@H](O)[C@H](O)[C@H]4O)[C@H]1[C@@H]32`, the result was inactive.
Consider `CSC(=O)OCC1=C[C@H](O)[C@H]2C(C(=O)O)=CO[C@@H](O[C@@H]3O[C@@H](CO)[C@@H](O)[C@@H](O)[C@H]3O)[C@H]12`, for which the outcome was inactive.
Take `O=C1O[C@H]2C=C(CO)[C@H]3[C@H](O[C@@H]4O[C@H](CO)[C@@H](O)[C@H](O)[C@H]4O)OC=C1[C@H]32`: the outcome was inactive.
Same read-out and setting: the result for `CSC(=O)OCC1=C[C@@H]2OC(=O)C3=CO[C@@H](O[C@@H]4O[C@H](CO)[C@@H](O)[C@H](O)[C@H]4O)[C@H]1[C@@H]32` reads “inactive”; that for `COc1cc([C@H]2OC[C@H]3[C@@H]2CO[C@@H]3c2cc(OC)c(O[C@@H]3O[C@H](CO)[C@@H](O)[C@H](O)[C@H]3O)c(OC)c2)cc(OC)c1O[C@@H]1O[C@H](CO)[C@@H](O)[C@H](O)[C@H]1O`, “inactive”; that for `CC(=O)OCC1=C[C@H](O)[C@@H]2C(C(=O)O)=CO[C@@H](O[C@H]3O[C@@H](CO)[C@H](O)[C@@H](O)[C@@H]3O)[C@H]12`, “inactive”.
Turning to `O=C(O)C1=CO[C@@H](O[C@@H]2O[C@H](CO)[C@@H](O)[C@H](O)[C@H]2O)[C@@H]2C(CO)=CC[C@H]12`, the result was inactive.
For the molecule `O=C(O)C1=CO[C@@H](O[C@@H]2O[C@H](CO)[C@@H](O)[C@H](O)[C@H]2O)[C@@H]2C(CO)=C[C@@H](O)[C@H]12`, the outcome was inactive.
In the case of `COc1cc(C[C@H]2CO[C@@H](c3ccc(O[C@@H]4O[C@H](CO)[C@@H](O)[C@H](O)[C@H]4O)c(OC)c3)[C@H]2CO)ccc1O[C@@H]1O[C@H](CO)[C@@H](O)[C@H](O)[C@H]1O`, the result was inactive.
